Assay results: ChEMBL document CHEMBL3596157, “Heteroaromatic analogs of the resveratrol analog DMU-212 as potent anti-cancer agents” (2015)

Experiments:
Format in all cases: functional
NCI-H226 = test: Growth inhibition of human NCI-H226 cells after 48 hrs by SRB assay; settings: NCI-H226, 48 h
Method in brief: (§1)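 NCI-60 panel screen. Cells exposed for 48 h to five concentrations (10−4, 10−5, 10−6, 10−7 and 10−8 M). Sulforhodamine B optical density is read just before compound addition (time zero) and after 48 h, for both treated and vehicle-control wells. Percent growth is calculated against control. GI50 is the concentration giving a 50% reduction in net cell growth relative to cell numbers on day 0.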

SK-MEL-5 = test: Growth inhibition of human SK-MEL-5 cells after 48 hrs by SRB assay; settings: SK-MEL-5, 48 h; method in brief: as §1
HOP-62 = test: Growth inhibition of human HOP62 cells after 48 hrs by SRB assay; settings: HOP-62, 48 h; method in brief: as §1
SK-MEL-28 = test: Growth inhibition of human SK-MEL-28 cells after 48 hrs by SRB assay; settings: SK-MEL-28, 48 h; method in brief: as §1
Malme-3M = test: Growth inhibition of human MALME-3M cells after 48 hrs by SRB assay; method in brief: as §1
UO-31 = test: Growth inhibition of human UO31 cells after 48 hrs by SRB assay; settings: UO-31, 48 h
Method in brief: (§2)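 NCI-60 panel cells; preliminary single-dose screen at 10−5 M, then five-dose testing at 10−4 to 10−8 M (tenfold steps) with 48 h exposure. SRB-stained optical density read before compound addition (time zero), after 48 h with compound, and with vehicle control. Percent growth is calculated against control. GI50 is the concentration giving 50% reduction in net growth relative to day-0 cell number.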

[1] = Growth inhibition of human LOXIMVI cells after 48 hrs by SRB assay; settings: LOX IMVI; method in brief: as §1
K562 = test: Growth inhibition of human K562 cells after 48 hrs by SRB assay; settings: K562, 48 h; method in brief: as §1
NCI-H322M = test: Growth inhibition of human NCI-H322M cells after 48 hrs by SRB assay; method in brief: as §1
NCI-H522 = test: Growth inhibition of human NCI-H522 cells after 48 hrs by SRB assay; settings: NCI-H522, 48 h; method in brief: as §1
[2] = Growth inhibition of human EKVX cells after 48 hrs by SRB assay; method in brief: as §1
ACHN = test: Growth inhibition of human ACHN cells after 48 hrs by SRB assay; method in brief: as §1
SR = test: Growth inhibition of human SR cells after 48 hrs by SRB assay; method in brief: as §2
PC-3 = test: Growth inhibition of human PC3 cells after 48 hrs by SRB assay; settings: PC-3, 48 h; method in brief: as §1
[3] = Growth inhibition of human BT549 cells after 48 hrs by SRB assay; settings: BT-549, 48 h; method in brief: as §1
OVCAR-4 = test: Growth inhibition of human OVCAR4 cells after 48 hrs by SRB assay; settings: OVCAR-4, 48 h; method in brief: as §1
SK-MEL-2 = test: Growth inhibition of human SK-MEL-2 cells after 48 hrs by SRB assay; settings: SK-MEL-2, 48 h; method in brief: as §1
CAKI-1 = test: Growth inhibition of human Caki1 cells after 48 hrs by SRB assay; settings: CAKI-1, 48 h; method in brief: as §1
U-251 = test: Growth inhibition of human U251 cells after 48 hrs by SRB assay; settings: U-251, 48 h; method in brief: as §2
M14 = test: Growth inhibition of human M14 cells after 48 hrs by SRB assay; settings: M14, 48 h; method in brief: as §1
HCT-15 = test: Growth inhibition of human HCT15 cells after 48 hrs by SRB assay; settings: HCT-15, 48 h; method in brief: as §1
MDA-MB-231 = test: Growth inhibition of human MDA-MB-231/ATCC cells after 48 hrs by SRB assay; settings: MDA-MB-231, 48 h; method in brief: as §1
[4] = Growth inhibition of human COLO205 cells after 48 hrs by SRB assay; settings: COLO 205, 48 h; method in brief: as §1
OVCAR-3 = test: Growth inhibition of human OVCAR3 cells after 48 hrs by SRB assay; settings: OVCAR-3, 48 h; method in brief: as §1
[5] = Growth inhibition of human HCC2998 cells after 48 hrs by SRB assay; settings: HCC 2998, 48 h; method in brief: as §1
UACC-257 = test: Growth inhibition of human UACC257 cells after 48 hrs by SRB assay; settings: UACC-257, 48 h; method in brief: as §2
SNB-19 = test: Growth inhibition of human SNB19 cells after 48 hrs by SRB assay; settings: SNB-19, 48 h; method in brief: as §1
OVCAR-5 = test: Growth inhibition of human OVCAR5 cells after 48 hrs by SRB assay; settings: OVCAR-5, 48 h; method in brief: as §1
SNB-75 = test: Growth inhibition of human SNB75 cells after 48 hrs by SRB assay; settings: SNB-75, 48 h; method in brief: as §2
[6] = Growth inhibition of human HOP92 cells after 48 hrs by SRB assay; settings: HOP-92, 48 h; method in brief: as §1
[7] = Growth inhibition of human NCI-ADR-RES cells after 48 hrs by SRB assay; method in brief: as §1
[8] = Growth inhibition of human RPMI8226 cells after 48 hrs by SRB assay; settings: RPMI-8226, 48 h; method in brief: as §1
[9] = Growth inhibition of human MOLT4 cells after 48 hrs by SRB assay; settings: MOLT-4, 48 h; method in brief: as §1
[10] = Growth inhibition of human SF295 cells after 48 hrs by SRB assay; settings: SF-295, 48 h; method in brief: as §1
NCI-H23 = test: Growth inhibition of human NCI-H23 cells after 48 hrs by SRB assay; settings: NCI-H23, 48 h; method in brief: as §1
A498 = test: Growth inhibition of human A498 cells after 48 hrs by SRB assay; settings: A498, 48 h; method in brief: as §1
IGROV-1 = test: Growth inhibition of human IGROV1 cells after 48 hrs by SRB assay; settings: IGROV-1, 48 h; method in brief: as §1
786-0 = test: Growth inhibition of human 786-0 cells after 48 hrs by SRB assay; settings: 786-0, 48 h; method in brief: as §1
SK-OV-3 = test: Growth inhibition of human SKOV3 cells after 48 hrs by SRB assay; settings: SK-OV-3, 48 h; method in brief: as §1
SW-620 = test: Growth inhibition of human SW620 cells after 48 hrs by SRB assay; settings: SW-620, 48 h; method in brief: as §2
HCT-116 = test: Growth inhibition of human HCT116 cells after 48 hrs by SRB assay; settings: HCT-116, 48 h; method in brief: as §1
[11] = Growth inhibition of human Hs578T cells after 48 hrs by SRB assay; settings: Hs-578T; method in brief: as §1
CCRF-CEM = test: Growth inhibition of human CCRF-CEM cells after 48 hrs by SRB assay; method in brief: as §1
HT-29 = test: Growth inhibition of human HT-29 cells after 48 hrs by SRB assay; settings: HT-29, 48 h; method in brief: as §1
NCI-H460 = test: Growth inhibition of human NCI-H460 cells after 48 hrs by SRB assay; settings: NCI-H460, 48 h; method in brief: as §1
DU-145 = test: Growth inhibition of human DU145 cells after 48 hrs by SRB assay; settings: DU-145, 48 h; method in brief: as §1
A549 = test: Growth inhibition of human A549/ATCC cells after 48 hrs by SRB assay; settings: A549, 48 h; method in brief: as §1
[12] = Growth inhibition of human SF539 cells after 48 hrs by SRB assay; settings: SF-539, 48 h; method in brief: as §1
TK-10 = test: Growth inhibition of human TK10 cells after 48 hrs by SRB assay; settings: TK-10, 48 h; method in brief: as §2
MCF7 = test: Growth inhibition of human MCF7 cells after 48 hrs by SRB assay; settings: MCF7, 48 h; method in brief: as §1
OVCAR-8 = test: Growth inhibition of human OVCAR8 cells after 48 hrs by SRB assay; settings: OVCAR-8, 48 h; method in brief: as §1
KM12 = test: Growth inhibition of human KM12 cells after 48 hrs by SRB assay; settings: KM12, 48 h; method in brief: as §1
SF-268 = test: Growth inhibition of human SF268 cells after 48 hrs by SRB assay; settings: SF-268, 48 h; method in brief: as §1
[13] = Growth inhibition of human RXF393 cells after 48 hrs by SRB assay; settings: RXF 393, 48 h; method in brief: as §1
UACC-62 = test: Growth inhibition of human UACC62 cells after 48 hrs by SRB assay; settings: UACC-62, 48 h; method in brief: as §2
SN12C = test: Growth inhibition of human SN12C cells after 48 hrs by SRB assay; method in brief: as §1
MDA-MB-435 = test: Growth inhibition of human MDA-MB-435 cells after 48 hrs by SRB assay; settings: MDA-MB-435, 48 h; method in brief: as §1

## COc1cc(/C=C/c2cc3ccccc3s2)cc(OC)c1OC
NCI-H226
  GI50: 442 nM
SK-MEL-5
  GI50: 267 nM
HOP-62
  GI50: 420 nM
SK-MEL-28
  GI50: 346 nM
Malme-3M
  GI50: 826 nM
UO-31
  GI50: 513 nM
[1]
  GI50: 382 nM
K562
  GI50: 88 nM
NCI-H322M
  GI50: 649 nM
NCI-H522
  GI50: 153 nM
[2]
  GI50: 10300 nM
ACHN
  GI50: 810 nM
SR
  GI50: 120 nM
PC-3
  GI50: 276 nM
[3]
  GI50: 326 nM
OVCAR-4
  GI50: 553 nM
SK-MEL-2
  GI50: 323 nM
CAKI-1
  GI50: 4350 nM
U-251
  GI50: 338 nM
M14
  GI50: 169 nM
HCT-15
  GI50: 328 nM
MDA-MB-231
  GI50: 450 nM
[4]
  GI50: 209 nM
OVCAR-3
  GI50: 224 nM
[5]
  GI50: 307 nM
UACC-257
  GI50: 520 nM
SNB-19
  GI50: 362 nM
OVCAR-5
  GI50: 547 nM
SNB-75
  GI50: 190 nM
[6]
  GI50: 322 nM
[7]
  GI50: 70 nM
[8]
  GI50: 268 nM
[9]
  GI50: 424 nM
[10]
  GI50: 442 nM
NCI-H23
  GI50: 324 nM
A498
  GI50: 213 nM
IGROV-1
  GI50: 520 nM
786-0
  GI50: 445 nM
SK-OV-3
  GI50: 263 nM
SW-620
  GI50: 293 nM
HCT-116
  GI50: 246 nM
[11]
  GI50: 275 nM
CCRF-CEM
  GI50: 262 nM
HT-29
  GI50: 234 nM
NCI-H460
  GI50: 351 nM
DU-145
  GI50: 402 nM
A549
  GI50: 310 nM
[12]
  GI50: 299 nM
TK-10
  GI50: 566 nM
MCF7
  GI50: 285 nM
OVCAR-8
  GI50: 352 nM
KM12
  GI50: 213 nM
SF-268
  GI50: 985 nM
[13]
  GI50: 168 nM
UACC-62
  GI50: 185 nM
SN12C
  GI50: 666 nM
MDA-MB-435
  GI50: 36 nM
